Results taken from ChEMBL document CHEMBL4138248, “Discovery of naphtho[1,2-d]oxazole derivatives as potential anti-HCV agents through inducing heme oxygenase-1 expression” (Eur J Med Chem, 2018).
Each block holds one molecule with its values, some of them ahead of it.

How the values were obtained:
Hepatitis C virus [1] = assay: Antiviral activity against HCV infected in human Ava5 cells assessed as inhibition of viral RNA replication at 5 uM after 3 days by RT-qPCR method relative to control; format: functional, Hepacivirus hominis; conditions: Ava5, 72 h
Summary of the method: (§1)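 Ava5 replicon cells were exposed to 5 or 20 μM for 3 days, starting from 10 mM DMSO stocks diluted in medium. HCV RNA was quantified by RT-qPCR against gapdh and expressed as % inhibition relative to untreated control. Ribavirin was the reference drug. Mean ± SD of three independent experiments.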

[2] = Cytotoxicity against human Ava5 cells assessed as cell viability at 200 uM after 72 hrs by XTT assay relative to control; format: cell-based; conditions: read-out: Activity
Summary of the method: (§2)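 XTT viability assay run alongside the antiviral assays. Ava5 cells were plated at 5×10^3 per well and exposed to 20 or 200 μM for 72 h at 37 °C in humidified 5% CO₂. Viability is expressed as % of untreated cells.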

[3] = Cytotoxicity against human Ava5 cells assessed as cell viability at 20 uM after 72 hrs by XTT assay relative to control; format: cell-based; conditions: read-out: Activity; summary of the method: as §2
Hepatitis C virus [4] = assay: Antiviral activity against HCV infected in human Ava5 cells assessed as inhibition of viral RNA replication at 20 uM after 3 days by RT-qPCR method relative to control; format: functional, Hepacivirus hominis; conditions: Ava5, 72 h; summary of the method: as §1
Hepatitis C virus [5] = assay: Antiviral activity against HCV infected in human Ava5 cells assessed as inhibition of viral RNA replication after 3 days by RT-qPCR method; format: functional, organism-based, Hepacivirus hominis; conditions: Ava5, 72 h
Summary of the method: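 Ava5 cells (Huh-7 hepatoma cells carrying an HCV replicon, grown in DMEM/10% FBS with 1 mg·mL⁻¹ G418) were treated for 3 days with a range of concentrations. HCV RNA was measured by RT-qPCR and normalized to cellular gapdh mRNA. Values are mean ± SD of three independent experiments, each in triplicate.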

[6] = Selectivity index, ratio of CC50 for human Ava5 cells to IC50 for HCV; format: toxicity; conditions: read-out: Ratio CC50/IC50
Summary of the method: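 SI = CC50/IC50. CC50 comes from 72 h XTT in […] Ava5 cells. IC50 is the concentration giving 50% inhibition of HCV, measured by RT-qPCR after 3 days in Ava5 cells.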

[7] = Cytotoxicity against human Ava5 cells assessed as decrease in cell viability after 72 hrs by XTT assay; format: cell-based
Summary of the method: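 XTT assay on […] Ava5 cells at 5×10^3 per well with serial dilutions for 72 h at 37 °C in 5% CO₂. CC50 is the concentration giving 50% growth inhibition.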

Compound: COc1ccc(N(C)c2cc3oc(-c4ccc(Cl)cc4)nc3c3ccccc23)cc1
- inhibition at 5 µM (Hepatitis C virus [1]): 2.4%
- viability at 72 h, 200 µM [2]: 29.6%
- viability at 72 h, 20 µM [3]: 94.7%
- inhibition at 20 µM (Hepatitis C virus [4]): 2.65%

Compound: CN(c1ccccc1)c1cc2oc(-c3ccco3)nc2c2ccccc12
- inhibition at 5 µM (Hepatitis C virus [1]): 2.9%
- viability at 72 h, 200 µM [2]: 40.6%
- viability at 72 h, 20 µM [3]: 88.8%
- inhibition at 20 µM (Hepatitis C virus [4]): 3.54%

Compound: CN(c1ccccc1)c1cc2oc(-c3ccccc3)nc2c2ccccc12
- inhibition at 5 µM (Hepatitis C virus [1]): 1.5%
- viability at 72 h, 200 µM [2]: 25.5%
- viability at 72 h, 20 µM [3]: 82.3%
- inhibition at 20 µM (Hepatitis C virus [4]): 2.31%

- IC50 (Hepatitis C virus [5]): 3.27 µM
Compound: COc1ccc(Nc2cc3oc(-c4ccccc4)nc3c3ccccc23)cc1
- inhibition at 5 µM (Hepatitis C virus [1]): 75.5%
- selectivity ratio [6]: 48.4
- CC50 at 72 h [7]: 158 µM
- viability at 72 h, 200 µM [2]: 37.1%
- viability at 72 h, 20 µM [3]: 92.7%
- inhibition at 20 µM (Hepatitis C virus [4]): 86.7%

Compound: c1ccc(Nc2cc3oc(-c4ccco4)nc3c3ccccc23)cc1
- inhibition at 5 µM (Hepatitis C virus [1]): 1.8%
- viability at 72 h, 200 µM [2]: 31.5%
- viability at 72 h, 20 µM [3]: 81.2%
- inhibition at 20 µM (Hepatitis C virus [4]): 2.53%

Compound: c1ccc(Nc2cc3oc(-c4ccccc4)nc3c3ccccc23)cc1
- inhibition at 5 µM (Hepatitis C virus [1]): 3.51%
- viability at 72 h, 200 µM [2]: 25.5%
- viability at 72 h, 20 µM [3]: 87%
- inhibition at 20 µM (Hepatitis C virus [4]): 4.28%

Compound: CN(c1ccc(Cl)cc1)c1cc2oc(-c3ccccc3)nc2c2ccccc12
- inhibition at 5 µM (Hepatitis C virus [1]): 1.2%
- viability at 72 h, 200 µM [2]: 25.5%
- viability at 72 h, 20 µM [3]: 81%
- inhibition at 20 µM (Hepatitis C virus [4]): 1.21%

Compound: COc1ccc(-c2nc3c(cc(N(C)c4ccc(OC)cc4)c4ccccc43)o2)cc1
- inhibition at 5 µM (Hepatitis C virus [1]): 5.6%
- viability at 72 h, 200 µM [2]: 56.3%
- viability at 72 h, 20 µM [3]: 73.6%
- inhibition at 20 µM (Hepatitis C virus [4]): 8.5%

Compound: CN(c1ccccc1)c1cc2oc(-c3ccc(Cl)cc3)nc2c2ccccc12
- inhibition at 5 µM (Hepatitis C virus [1]): 4.2%
- viability at 72 h, 200 µM [2]: 29.6%
- viability at 72 h, 20 µM [3]: 94.7%
- inhibition at 20 µM (Hepatitis C virus [4]): 5.12%

Compound: COc1ccc(N(C)c2cc3oc(-c4ccco4)nc3c3ccccc23)cc1
- inhibition at 5 µM (Hepatitis C virus [1]): 2.5%
- viability at 72 h, 200 µM [2]: 32.3%
- viability at 72 h, 20 µM [3]: 49.5%
- inhibition at 20 µM (Hepatitis C virus [4]): 31.5%

Compound: COc1ccc(Nc2cc3oc(-c4ccc(OC)cc4)nc3c3ccccc23)cc1
- inhibition at 5 µM (Hepatitis C virus [1]): 3.2%
- viability at 72 h, 200 µM [2]: 28.5%
- viability at 72 h, 20 µM [3]: 63.4%
- inhibition at 20 µM (Hepatitis C virus [4]): 5.6%

- IC50 (Hepatitis C virus [5]): 17.8 µM
Compound: Clc1ccc(Nc2cc3oc(-c4ccc(Cl)cc4)nc3c3ccccc23)cc1
- inhibition at 5 µM (Hepatitis C virus [1]): 8.1%
- selectivity ratio [6]: 4.71
- CC50 at 72 h [7]: 83.7 µM
- viability at 72 h, 200 µM [2]: 27.5%
- viability at 72 h, 20 µM [3]: 60.2%
- inhibition at 20 µM (Hepatitis C virus [4]): 55.2%

Compound: COc1ccc(N(C)c2cc3oc(-c4ccccc4)nc3c3ccccc23)cc1
- inhibition at 5 µM (Hepatitis C virus [1]): 3.4%
- viability at 72 h, 200 µM [2]: 27.5%
- viability at 72 h, 20 µM [3]: 83.6%
- inhibition at 20 µM (Hepatitis C virus [4]): 3.51%
